# In ChEMBL document CHEMBL4513216, “Probing the Open Global Health Chemical Diversity Library for Multistage-Active Starting Points for Next-Generation Antimalarials” (ACS Infect Dis, 2020):
# Assay: Toxicity liver stage against HepG2, at 10uM
# Type: cell-based
# Parameters: test concentration 10 uM, cell line HepG2-A16-CD81EGFP
# Conditions: human, HepG2-A16-CD81EGFP cells; read-out: INHIBITION
# How it was run: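 Uninfected HepG2-A16-CD81EGFP cells, 3 × 10^3 per well, 1536-well, plated on prespotted compound at 10 μM final, parasite-free screening media added to match infected plates; puromycin 10 μM positive, DMSO 0.5% negative; run in parallel with 48 h PbLuc assay at 37 °C, 5% CO2; viability by CellTiter-Glo luminescence, normalized to controls.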
row,Compound,cytotoxicity at 10 µM [%]
1,Cc1ccccc1S(=O)(=O)Cc1nsc(N(C)C)n1,-4.45
2,Cc1cc(N(C)C)nc(C2(C)CCNCC2)n1,7.79
3,COCc1nn(C(C)C)c2c1CCN(Cc1ccsc1)C2,-4.51
4,O=C(Nc1ccc(CCN2CCOCC2)cc1)C1CCC1,-9.95
5,CC(O)C1CCN(C(=O)CCOc2ccccc2F)CC1 (configuration not stated),-5.63
6,CC(NC(=O)NCCN1CCCCCC1=O)c1ccc(Cl)s1 (configuration not stated),-0.331
7,CC(C)=CCN1C(=O)[C@@H]2CC[C@H]1CN(C(=O)CCc1nnc(Cl)[nH]1)C2,2.96
8,O=C1Nc2ccccc2CC12CCCN2Cc1ccc(C(F)(F)F)cc1 (configuration not stated),30.2
9,O=C(c1cccnc1-c1ccoc1)N1C[C@@H]2CC[C@H]1C2,6.3
10,Nc1ccncc1-n1cc(CCO)cn1,0.769
11,Cc1nc(CSc2ccc(C(F)(F)F)cn2)no1,-3.38
12,Cc1cc(NC(=O)C(C)Cn2cc(Br)cn2)no1 (configuration not stated),-2.04
13,CC(C)n1cnc2c1C(C(=O)N1CCCC1)N(CC1CC1)CC2 (configuration not stated),6.59
14,Cc1nc(N2CCN(C(=O)c3ccccc3)CC2)c2c(n1)c(C)nn2C,15.7
15,CCOCC(=O)N1C[C@H]2CCC[C@@]2(COC)C1,0.419
16,CN1CCc2[nH]cnc2C12CCN(Cc1ccc(S(C)(=O)=O)cc1)CC2,-3.72
17,CN1C(=O)C2(CCN(c3ncccc3C(=O)O)CC2)c2ccccc21,-2.25
18,CC(C)CNC(=O)CN(CC(=O)NCC(C)C)S(C)(=O)=O,-12.2
19,Nc1cnn(CC(=O)N2CCCCC2)c1,-3.15
20,COc1ccccc1CCN(C)Cc1nc(N)nc(N(C)C)n1,6.96
21,Cc1ccc(CNC(=O)c2ccc(CNS(C)(=O)=O)o2)cc1F,15.2
22,O=C1COC2(CCN(Cc3cccs3)CC2)CN1c1ccccc1,-4.63
23,Nc1ncc(-c2cccc(NC(=O)[C@@H]3CCCCN3)c2)cn1,1.86

row,Compound,cytotoxicity at 10 µM [%]
1,O=C(c1cc2c(F)cccc2[nH]1)N1CCCCC1Cn1cccn1 (configuration not stated),-7.95
2,Cc1nnc(NCc2cccnc2N(C)C)c(C#N)c1C,-4.94
3,CS(=O)(=O)N1CCCC(Cc2ccnc3ccncc23)CC1 (configuration not stated),-12.8
4,CCn1ccnc1-c1nccn1-c1ccccc1CN1CCOCC1,14.1
5,COc1cc(C(=O)N2CCCC2CC(=O)c2cnn(C)c2)ccc1F (configuration not stated),-4.62
6,Cc1ccc(C(C)NC(=O)Cc2c(C)nc3c(c2C)c(=O)[nH]n3C)o1 (configuration not stated),-16.3
7,O=C(O)c1cccc(CC2CCN(c3ncccn3)CC2)c1,-134
8,Cc1cc(C(F)(F)F)nn1CCCNC(=O)C1CCCO1 (configuration not stated),-6.5
9,COc1ncccc1CNC(=O)c1ccc(C)[nH]c1=O,-2.22
10,Cc1nc(CN(C)C2CCN(Cc3c(C)noc3C)C2)no1 (configuration not stated),6.66
11,Cn1nnc2c1C(COCC1CC1)CN(C(=O)CC1=CCCCC1)C2 (configuration not stated),-99.3
12,NCC1CCC(C(NC(=O)c2cccc(F)c2)c2ccccn2)CC1 (configuration not stated),-6.83
13,CNc1snc(C)c1C(=O)N1CCCC(n2cccn2)C1 (configuration not stated),-3.81
14,Cc1nc(CN2C[C@@H]3COC[C@]3(COCC(=O)N(C)C)C2)cs1,1.41
15,Cc1ccnc(NC(=O)c2cnc(C3CCCNC3)cn2)c1 (configuration not stated),3.33
16,Cc1cnn(CC2CN(CCN3CCCC3=O)CCO2)c1 (configuration not stated),-9.7
17,COCCN1CCC(c2nc3ccccc3[nH]2)CC1,0.575
18,COCC(=O)N1CCC(c2nc3ccc(-c4ccccc4)cn3n2)CC1,-0.555
19,NC(=O)c1cncc(-n2ccc(-c3cnccn3)n2)c1,-11.9
20,CC(C)COC(=O)N1[C@@H](c2ccco2)[C@@H](CO)C[C@]12CCCCNC2=O,1.19
21,COC(=O)c1ccc(N2CCN(CCS(C)(=O)=O)C(C)C2)cc1 (configuration not stated),-5.57
22,CC(CNC(=O)NCc1ccoc1)N1CCc2sccc2C1 (configuration not stated),-4.8
23,Cc1nn(C)c(Cl)c1C1CCCN1Cc1nc(C2CC2)no1 (configuration not stated),-6.42

row,Compound,cytotoxicity at 10 µM [%]
1,O=S(=O)(c1ccc(F)c(F)c1)N1CCCC(c2nccs2)C1 (configuration not stated),-0.523
2,Clc1ccc(CN(CCN2CCOCC2)Cc2cccnc2)c(Cl)c1,-4.25
3,Cc1nc(CN2CCCN(C(=O)c3c(C)oc(C)c3C)CC2)cs1,-14
4,O=C1C(NS(=O)(=O)c2ccc(F)c(F)c2)CCN1Cc1ccccc1 (configuration not stated),-2.81
5,CC1CN(CC(=O)NCc2cccs2)CCN1c1nccs1 (configuration not stated),-12.8
6,CSc1ccccc1C(=O)N1CCN(C)C2(CCC(=O)N(C)CC2)C1 (configuration not stated),3.84
7,COc1ccc(C(CNC(=O)NCc2csc(C)n2)N(C)C)cc1 (configuration not stated),-5.59
8,O=C(NCC1CCCCO1)c1cc(Cn2cnc3ccccc32)[nH]n1 (configuration not stated),-11.3
9,Cc1ccc(CN(C)Cc2ncc(C(C)(C)C)o2)o1,-6.58
10,CC(C)NC(=O)N1CCC2(CC1)NC(=O)[C@H]1CN(C(=O)N(C)C)C[C@H]12,-1.66
11,O=C(Cc1ccsc1)N1CCC[C@@H]1Cn1c(=O)oc2ccccc21,4.53
12,CN(Cc1ccncc1)C1CCC[C@@H]2CN(c3ncccn3)C[C@H]12 (some centres not stated),-3.21
13,Cc1ccc(C)c(CC(=O)NC2CCS(=O)(=O)CC2)c1,-9.56
14,CCC(C)C(=O)Nc1ccc(CCN2CCOCC2)cc1 (configuration not stated),-0.578
15,O=C(NCCc1cccc(F)c1)NCC(O)c1cccc(F)c1 (configuration not stated),-13.1
16,O=C(Cc1cn2ccsc2n1)N(Cc1ccco1)CC1CCCO1 (configuration not stated),7.07
17,N#Cc1cccc(OCCCN2CCN(C(=O)c3ccoc3)CC2)c1,3.57
18,COc1cc(CN2CCCC[C@]3(C)NC(=O)CC[C@H]23)ccc1F,-2.32
19,CC(C)c1cnc(CNc2c(F)cccc2-n2cccn2)o1,-6.07
20,Cc1nc(N2CCCC2)ncc1-c1cc(O)nc(N2CCCC2)n1,6.79
21,Cc1cc(CN(C)CC(c2cccs2)N2CCOCC2)on1 (configuration not stated),0.049
22,Cn1nc(C(=O)N2CCOCC2)cc1C(=O)Nc1ncc(Cl)cc1Cl,12.5
23,CC(C)(C)C(=O)NCCC(=O)NC(C)(C)c1ccc2c(c1)OCCO2,-1.22

row,Compound,cytotoxicity at 10 µM [%]
1,CCc1nnc(NC(=O)NCCN(C)C(=O)OC(C)(C)C)s1,-1.6
2,O=C(NCc1ccccn1)[C@@H]1COC[C@H]2CNC[C@H]21,11.2
3,Cc1cnc(N2CCCC(c3ccccc3)C2)nc1-c1ncnn1C (configuration not stated),-1.79
4,COc1cccc(S(=O)(=O)NC(=O)CCC2CCCC2)c1,0.428
5,COc1ccc(OC)c(C(O)CN2CCN(c3cccc(C)c3)CC2)c1 (configuration not stated),6.69
6,CN(C)c1ncc(CN2CCC(O)(c3ccccc3F)CC2)cn1,2.4
7,CCN(CC)C(CNC(=O)CCc1nc(C(C)C)no1)c1ccco1 (configuration not stated),5.91
8,CCN(C)c1ccc(CNC(=O)CCn2cc(C)cn2)cc1F,-9.51
9,Cc1ccc(S(=O)(=O)NCc2cccc(C(=O)N3CCCC3)c2)cc1F,-14.5
10,Cc1cc(C)c2[nH]c(=O)c(CN3CCCC(O)(CO)C3)cc2c1 (configuration not stated),-2.25
11,COc1cc(NCC(=O)NC(C)(C#N)C(C)C)cc(OC)c1OC (configuration not stated),-7.33
12,Cc1cccc(N2CCN(S(=O)(=O)CCN)CC2)c1,0.0723
13,COC(=O)CNC(=O)c1nc(-c2ccccc2OC)c2cnccn12,8.6
14,CNC(=O)[C@@H]1CC[C@@H]2[C@@H](CCN2Cc2cn(C)c3ccccc23)O1,10.7
15,CCN(CC)C1(Cc2cc(CC(C)C)on2)COC1,2.23
16,O=C1CN(c2ccc(CNc3cncc(-n4cccn4)n3)cc2)CCN1,-13.3
17,COCC1CN(c2ccc(C)nn2)Cc2cnn(C)c21 (configuration not stated),11.7
18,Cc1nccn1CCCNc1ccc(Cl)c(C#N)n1,-7.62
19,Cc1cc(NC(=O)CN(CC(C)O)c2ccccc2)on1 (configuration not stated),-2.15
20,O=C(CCN1CCCCC1c1cc2ccccc2[nH]1)N1CCOCC1 (configuration not stated),7.82
21,Cc1cc(C(=O)CN(Cc2cccnc2)CC2CCCO2)c(C)[nH]1 (configuration not stated),-1.26
22,Nc1nccnc1C1CN(C(=O)c2cnc(C3CC3)nc2)CCO1 (configuration not stated),-27
23,Cc1nc(C2CCCN(C(=O)c3cc(-c4ccccc4)[nH]n3)C2)no1 (configuration not stated),-7.99

row,Compound,cytotoxicity at 10 µM [%]
1,Cc1nc(CN(C)Cc2cc3c(cc2OC(F)F)OCO3)cs1,8.68
2,COc1cccc(F)c1C(C)NC(=O)NCc1cc(C(C)C)no1 (configuration not stated),4.25
3,CCn1c(C2CCCNC2)nn(CCn2cncn2)c1=O (configuration not stated),-18.1
4,O=C(c1cscn1)N1CCc2ncnc(-c3ccncc3)c2CC1,-4.71
5,Cc1cnn(CCC(=O)N2CCCC(c3nc(C)no3)C2)c1 (configuration not stated),-1.59
6,O=C(c1cccc(Cl)c1)N1CCCC(Nc2ccc(F)cc2)C1 (configuration not stated),-7.05
7,COc1c(CNC(c2ccc(F)cc2)C(C)(C)C)c(C)nn1C (configuration not stated),0.0161
8,CCn1cc(S(=O)(=O)NC(CO)Cc2ccccc2)cn1 (configuration not stated),6.07
9,CN(C)C(=O)CN1CCc2ncnc(NC3CCC3)c2CC1,-94.4
10,CCCS(=O)(=O)N(C)C(=O)CCc1ccsc1,0.321
11,CCc1nncn1CCNC(=O)Nc1ccc2c(c1)CCCO2,1.79
12,CC(C)c1cc(C(=O)NCC2(C(N)=O)CCOCC2)nn1C(C)(C)C,10.3
13,COC(=O)c1cccn1C1CCN(Cc2cnc3ccccn23)CC1,-8.86
14,COc1coc(CN2CCCC(CCc3ccccc3C)C2)cc1=O (configuration not stated),-0.931
15,Cc1cc(F)ccc1OC1(C(=O)O)CCN(Cc2c[nH]cn2)CC1,1.18
16,Cc1nccn1C1CCCN(C(=O)c2ccc(-n3cccn3)nc2)C1 (configuration not stated),-9.18
17,Cc1cnn(CCNc2nc(C)cc(N(C)C)n2)c1,5.36
18,CCC1CN(C(=O)c2cncc(C)c2)CCC(=O)N1Cc1ccccc1 (configuration not stated),9.33
19,Cc1cc(N2CCCC2)nc(N(C)CCO)c1C#N,0.252
20,CCn1c(CC2CCN(C(=O)C3COCCO3)CC2)nn(C)c1=O (configuration not stated),-0.525
